{
  "source": "PubChem BioAssay AID588687",
  "about": "(Southern Research Specialized Biocontainment Screening …, 2011)",
  "note": "Activity calls are given as the source filed them.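 Rule for the calls: active = inhibition of 30% or more at any tested concentration; inactive = the rest.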",
  "data": [
    {"system": "M18 aspartyl aminopeptidase (Plasmodium falciparum 3D7)", "test": "P. falciparum M18 aminopeptidase activity inhibition – biochemical, QFRET fluorogenic substrate, counter-screen for PfM1 aminopeptidase inhibitor project, dose response (AID 588687)", "conditions": "recombinant PfM18AAP, H-Glu-NHMec fluorogenic cleavage; series mostly up to 100 µM", "outline": "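Medium: Tris-HCl buffer, pH 7.5, with 2 mM CoCl2; system: recombinant P. falciparum PFM18AAP enzyme; quantity: 5 µg/mL enzyme; replication: each concentration tested in triplicate; reagent: 0.1 mM H-Glu-NHMec substrate; detection: fluorescence, ex 370 nm / em 460 nm; timing: enzyme reaction with compounds 90 min at room temperature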", "values": [
      {"smiles": "CC[C@H](C)[C@H](NS(=O)(=O)c1cccs1)C(=O)NCc1ccc(F)cc1", "outcome": "inactive"},
      {"smiles": "CC(=O)Nc1cccc(-c2ccc(S(=O)(=O)N3CCC(C(=O)NCc4ccc5c(c4)OCO5)CC3)s2)c1", "outcome": "inactive"},
      {"smiles": "CC[C@H](C)[C@H](NC(=O)c1ccc([N+](=O)[O-])cc1)C(=O)NCc1ccccc1", "outcome": "inactive"}
    ]}
  ]
}
